Entries after “also recorded” stand apart in the source; their conditions may differ.

Here are results for seven compounds from paper PMC3769689 (Journal of medicinal chemistry, 2013).

Series [1] in a line: rat microsomal clearance. The class given is in vitro ADME. As to conditions: for Rat CLHEP: predicted hepatic clearance in vitro; for Rat CLHEP / CLint scaled at 1 µM: rat; for CLint scaled at 1 µM: microsomes.
Series [2] can be described thus: rat IV PK. The series is classed as in vivo. As to conditions: plasma.
Series [3] deals with T1, mGlu3 (Rattus norvegicus, UniProt P31422). The following applies: cited from earlier work.
Series [4] addresses T1, mGlu3. In words: mGlu3 calcium mobilization assay. The series is classed as cell-based. In general terms: Calcium flux is commonly read through the fluorescence of an indicator in the cells.
Series [5] has as its target mGlu1 (Homo sapiens, UniProt Q13255). Put plainly: mGluR selectivity, mGlu1. The series is classed as cell-based.
Series [6] deals with mGlu4 (Homo sapiens, UniProt Q14833). In words: mGluR selectivity, mGlu4. The class given is cell-based.
Series [7] addresses mGlu5 (Homo sapiens, UniProt P41594). In words: mGluR selectivity, mGlu5. The class given is cell-based.
For series [8], the target named is mGlu6 (Homo sapiens, UniProt O15303). Put plainly: mGluR selectivity, mGlu6. The series is classed as cell-based.
The target of series [9] is mGlu7 (Homo sapiens, UniProt Q14831). In words: mGluR selectivity, mGlu7. The series is classed as cell-based.
The target of series [10] is mGlu8 (Homo sapiens, UniProt O00222). In words: mGluR selectivity, mGlu8. The series is classed as cell-based.
The target in series [11] is T1, mGlu3. Put plainly: progressive fold shift assay with glutamate. The series is classed as cell-based.
Series [12] deals with T1, mGlu3. Put plainly: probe dependence, glutamate vs LY379268. The series is classed as cell-based. The following applies: glutamate vs LY379268 as agonist.
Series [13] is described as follows: human microsomal clearance. The class given is in vitro ADME.
Series [14] has as its target DAT (Homo sapiens, UniProt Q01959). In words: functional activity at DAT.
The target in series [15] is 5-HT2B (Homo sapiens, UniProt P41595). In words: functional activity at 5-HT2B.
Series [16] in a line: mouse tissue distribution study. The series is classed as in vivo. The following applies: cassette, IP. The gist of the method: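 Mice received the test compounds together as a cassette by intraperitoneal injection. Plasma and brain tissue were then analysed by LC/MS/MS to measure compound exposure in each and derive the brain-to-plasma ratio.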
Series [17] is described as follows: in vivo rat PK. The following applies: 10 mg/kg.
A short description of series [18]: metabolite identification. The class given is in vitro ADME.

T1 sequence (P31422 23-879): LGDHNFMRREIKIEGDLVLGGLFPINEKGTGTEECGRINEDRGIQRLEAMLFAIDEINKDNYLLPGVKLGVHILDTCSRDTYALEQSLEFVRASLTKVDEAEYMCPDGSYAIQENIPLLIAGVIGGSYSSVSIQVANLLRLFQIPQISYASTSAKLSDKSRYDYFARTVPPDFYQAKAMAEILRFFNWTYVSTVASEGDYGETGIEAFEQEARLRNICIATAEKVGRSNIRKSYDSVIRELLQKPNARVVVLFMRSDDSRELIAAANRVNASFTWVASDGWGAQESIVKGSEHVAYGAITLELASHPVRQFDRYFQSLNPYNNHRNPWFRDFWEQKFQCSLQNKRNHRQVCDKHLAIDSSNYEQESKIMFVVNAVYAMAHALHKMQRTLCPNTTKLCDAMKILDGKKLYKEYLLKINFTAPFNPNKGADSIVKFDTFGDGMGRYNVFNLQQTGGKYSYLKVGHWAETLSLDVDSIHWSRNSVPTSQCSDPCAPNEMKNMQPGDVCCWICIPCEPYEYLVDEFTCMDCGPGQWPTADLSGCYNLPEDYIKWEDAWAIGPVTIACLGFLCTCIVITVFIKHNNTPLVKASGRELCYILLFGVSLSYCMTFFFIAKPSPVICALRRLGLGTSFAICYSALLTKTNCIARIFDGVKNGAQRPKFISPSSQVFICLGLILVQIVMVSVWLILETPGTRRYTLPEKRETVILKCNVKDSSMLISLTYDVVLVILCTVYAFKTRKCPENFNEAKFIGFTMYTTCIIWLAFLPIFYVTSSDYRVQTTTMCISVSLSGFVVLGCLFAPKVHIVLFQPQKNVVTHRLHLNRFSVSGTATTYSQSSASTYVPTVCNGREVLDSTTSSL
Sequence of 5-HT2B (P41595 whole entry): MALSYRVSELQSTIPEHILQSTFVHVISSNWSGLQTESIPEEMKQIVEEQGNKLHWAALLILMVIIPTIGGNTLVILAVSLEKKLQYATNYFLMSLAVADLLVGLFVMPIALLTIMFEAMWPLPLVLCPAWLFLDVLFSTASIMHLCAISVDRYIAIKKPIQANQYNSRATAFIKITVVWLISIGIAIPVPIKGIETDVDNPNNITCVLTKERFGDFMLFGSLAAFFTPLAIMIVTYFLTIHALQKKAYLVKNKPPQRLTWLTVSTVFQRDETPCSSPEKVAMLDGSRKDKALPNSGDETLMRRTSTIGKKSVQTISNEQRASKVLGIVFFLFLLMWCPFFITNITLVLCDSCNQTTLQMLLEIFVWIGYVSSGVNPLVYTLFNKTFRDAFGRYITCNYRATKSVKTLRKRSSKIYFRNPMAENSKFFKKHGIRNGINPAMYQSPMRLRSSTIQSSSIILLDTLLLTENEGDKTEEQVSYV
Sequence of mGlu1 (Q13255 19-1194): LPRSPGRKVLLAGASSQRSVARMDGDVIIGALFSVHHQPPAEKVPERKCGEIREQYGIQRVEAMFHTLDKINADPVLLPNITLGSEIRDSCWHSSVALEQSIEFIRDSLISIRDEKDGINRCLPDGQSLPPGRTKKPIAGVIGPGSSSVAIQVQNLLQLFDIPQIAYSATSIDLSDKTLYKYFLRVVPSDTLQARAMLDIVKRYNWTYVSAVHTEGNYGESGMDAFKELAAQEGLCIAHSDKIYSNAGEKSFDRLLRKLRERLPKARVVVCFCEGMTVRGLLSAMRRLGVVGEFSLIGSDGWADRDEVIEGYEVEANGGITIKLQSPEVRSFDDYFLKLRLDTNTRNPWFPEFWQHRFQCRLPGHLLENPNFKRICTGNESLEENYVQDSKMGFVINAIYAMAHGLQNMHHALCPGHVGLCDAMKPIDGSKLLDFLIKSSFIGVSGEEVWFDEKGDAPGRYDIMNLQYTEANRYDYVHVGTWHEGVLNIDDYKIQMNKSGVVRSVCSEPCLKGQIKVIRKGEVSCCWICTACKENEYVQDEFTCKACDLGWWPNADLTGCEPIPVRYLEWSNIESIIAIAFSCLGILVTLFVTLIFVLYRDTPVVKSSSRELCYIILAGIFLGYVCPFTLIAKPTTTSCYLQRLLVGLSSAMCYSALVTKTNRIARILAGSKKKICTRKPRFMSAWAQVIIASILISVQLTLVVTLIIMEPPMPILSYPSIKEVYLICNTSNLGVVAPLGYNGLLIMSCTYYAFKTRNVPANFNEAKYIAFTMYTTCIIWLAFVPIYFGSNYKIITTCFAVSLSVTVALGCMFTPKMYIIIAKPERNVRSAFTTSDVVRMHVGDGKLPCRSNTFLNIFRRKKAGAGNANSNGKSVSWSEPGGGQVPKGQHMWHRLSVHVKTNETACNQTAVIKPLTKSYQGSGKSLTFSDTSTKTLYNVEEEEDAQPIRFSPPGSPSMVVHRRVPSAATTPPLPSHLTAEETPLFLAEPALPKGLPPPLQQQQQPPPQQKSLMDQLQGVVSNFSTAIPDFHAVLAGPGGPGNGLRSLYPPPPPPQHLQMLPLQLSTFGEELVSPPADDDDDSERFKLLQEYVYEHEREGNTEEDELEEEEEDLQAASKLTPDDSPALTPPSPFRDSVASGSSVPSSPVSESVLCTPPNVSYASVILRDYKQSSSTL
Sequence of mGlu5 (P41594 21-1212): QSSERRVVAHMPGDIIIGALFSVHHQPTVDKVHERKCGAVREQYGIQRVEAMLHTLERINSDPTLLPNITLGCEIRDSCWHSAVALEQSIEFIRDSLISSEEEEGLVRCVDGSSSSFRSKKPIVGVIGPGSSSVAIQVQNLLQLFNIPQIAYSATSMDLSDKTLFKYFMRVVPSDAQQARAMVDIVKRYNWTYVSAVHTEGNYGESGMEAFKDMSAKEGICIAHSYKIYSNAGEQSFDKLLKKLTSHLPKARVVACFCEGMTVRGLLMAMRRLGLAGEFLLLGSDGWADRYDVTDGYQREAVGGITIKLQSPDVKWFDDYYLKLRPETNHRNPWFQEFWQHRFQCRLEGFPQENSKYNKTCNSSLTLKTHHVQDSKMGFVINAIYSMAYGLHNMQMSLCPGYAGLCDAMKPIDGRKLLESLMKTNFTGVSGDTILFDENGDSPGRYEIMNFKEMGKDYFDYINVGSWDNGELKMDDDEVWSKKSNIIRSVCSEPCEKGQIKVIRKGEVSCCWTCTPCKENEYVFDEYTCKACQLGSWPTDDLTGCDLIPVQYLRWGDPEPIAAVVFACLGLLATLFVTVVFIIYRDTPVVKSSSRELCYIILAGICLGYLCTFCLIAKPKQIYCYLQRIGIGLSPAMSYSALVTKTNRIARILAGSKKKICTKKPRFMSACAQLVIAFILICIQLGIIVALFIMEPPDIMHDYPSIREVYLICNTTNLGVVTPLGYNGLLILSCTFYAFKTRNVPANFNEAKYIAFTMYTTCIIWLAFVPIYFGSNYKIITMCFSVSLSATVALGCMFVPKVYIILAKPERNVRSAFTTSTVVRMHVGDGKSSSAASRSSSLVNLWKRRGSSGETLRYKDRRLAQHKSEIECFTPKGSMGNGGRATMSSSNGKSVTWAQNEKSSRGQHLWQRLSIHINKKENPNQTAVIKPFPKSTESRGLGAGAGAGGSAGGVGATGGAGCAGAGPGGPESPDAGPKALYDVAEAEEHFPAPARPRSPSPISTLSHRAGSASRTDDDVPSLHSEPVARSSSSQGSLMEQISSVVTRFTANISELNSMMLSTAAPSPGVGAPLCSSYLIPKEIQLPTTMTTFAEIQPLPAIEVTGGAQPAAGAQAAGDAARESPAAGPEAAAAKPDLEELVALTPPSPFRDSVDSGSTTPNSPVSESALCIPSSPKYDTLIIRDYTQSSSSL
Sequence of DAT (Q01959 whole entry): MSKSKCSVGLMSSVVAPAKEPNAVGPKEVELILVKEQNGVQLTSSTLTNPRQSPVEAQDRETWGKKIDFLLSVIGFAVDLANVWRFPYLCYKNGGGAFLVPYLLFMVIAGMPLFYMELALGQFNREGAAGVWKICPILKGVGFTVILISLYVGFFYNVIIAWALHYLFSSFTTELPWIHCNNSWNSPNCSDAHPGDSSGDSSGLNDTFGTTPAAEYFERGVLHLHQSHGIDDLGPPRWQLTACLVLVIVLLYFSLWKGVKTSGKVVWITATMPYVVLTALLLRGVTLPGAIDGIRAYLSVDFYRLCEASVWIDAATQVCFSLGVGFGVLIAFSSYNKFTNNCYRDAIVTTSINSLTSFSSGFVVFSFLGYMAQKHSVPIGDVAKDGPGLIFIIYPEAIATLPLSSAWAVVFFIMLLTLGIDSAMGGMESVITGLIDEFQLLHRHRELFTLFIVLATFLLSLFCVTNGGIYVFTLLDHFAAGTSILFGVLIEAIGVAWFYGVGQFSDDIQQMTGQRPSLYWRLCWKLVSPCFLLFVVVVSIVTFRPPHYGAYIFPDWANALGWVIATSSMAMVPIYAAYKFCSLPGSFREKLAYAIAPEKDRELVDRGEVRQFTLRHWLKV

For the compound `[2H]C([2H])([2H])Oc1ccc(C#Cc2ccc(C(=O)N3CCC[C@@H](O)C3)c(F)c2)cc1` [compound 12], in series [1], the “Rat CLHEP” value is reported as 35.9 mL/min/kg. In [2], the Vd came to 0.18 L/kg and the clearance turned out to be 2.9 mL/min/kg.

For the compound `COc1ccc(C#Cc2ccc(C(=O)N3CCC[C@@H](CO)C3)cc2)cc1` [compound 3], in series [3], the “selectivity vs. mGlu2” value is on record as above 15 fold.

Consider `COc1ccc(C#Cc2ccc(C(=O)N3CCC[C@@H](O)C3)c(F)c2)cc1` [compound 9], for which the “mGlu3 NAM activity (in words)” value in [4] is “sub-micromolar”. Further, the half-maximal inhibitory concentration (IC50) in series [5], in [6], in series [7], in series [8], in [9] and in series [10] was above 30 µM throughout. Moreover, in series [11], the “mode of antagonism with respect to glutamate” value is given as “non-competitive antagonism; also recorded: non-competitive decrease in the EC80”. For the same compound, the probe dependence result in series [12] is “no differences; also recorded: equipotent and efficacious”. Further, the “Rat CLHEP” value in series [1] was 54.1 mL/min/kg. Further, the CLint scaled at 1 µM in [1] amounted to 239 mL/min/kg. The “stability in rat microsomes” value in [1] (words) is recorded as “unstable”. Further, the “Human CLHEP” value in series [13] (predicted hepatic clearance in vitro, human) is 18.9 mL/min/kg. Besides, the “stability in human microsomes” value in series [13] (words) is on record as “unstable”. The “functional activity at DAT” value in [14] was “no functional activity”. In addition, the “functional activity at 5-HT2B” value in series [15] was “no functional activity”. Moreover, the BrainAUC in [16] worked out at 3.37 µM. In [16], this compound came in with a plasmaAUC of 3.71 µM. Also, the “Brain AUC0-6” value in series [17] (IP, 0-6 h) was found to be 9.6 µM·h. In series [17] (brain and plasma, ip), this compound yielded a Kp of 0.3. This compound also came in with an exposure AUC(0-t) in [17] (plasma, ip) of 33.1 µM·h. Moreover, the volume of distribution (Vd) in [2] was determined as 0.21 L/kg. Besides, the clearance in series [2] is 5.2 mL/min/kg. Besides, the major metabolite entry in series [18] was “P450-mediated O-demethylation”.

`COc1ccc(C#Cc2ccc(C(=O)N3CCC[C@@H](O)C3)cc2)cc1` [8d]: in series [1], the “Rat CLHEP” value was 52.7 mL/min/kg and the intrinsic clearance (CLint scaled) at 1 µM came to 214 mL/min/kg. In series [2], this compound displayed a Vd of 0.22 L/kg and a clearance of 6.2 mL/min/kg.

As for `COc1ccc(C#Cc2ccc(C(=O)N3CCC[C@@H](O)C3)cc2F)cc1` [compound 10], in series [4], the “mGlu3 NAM activity (in words)” value is recorded as “sub-micromolar”.

As for `[2H]C([2H])([2H])Oc1ccc(C#Cc2ccc(C(=O)N3CCC[C@@H](O)C3)cc2)cc1` [compound 11], in series [1], the “Rat CLHEP” value is recorded as 40.7 mL/min/kg and the CLint scaled at 1 µM was 97.3 mL/min/kg. Moreover, in series [2], the Vd stood at 0.21 L/kg and the clearance stood at 3.3 mL/min/kg.

Regarding `COc1ccc(C#Cc2ccc(C(=O)N3CCCC(OC)C3)cc2)cc1` (centres unmarked) [8b], the “mGlu3 NAM activity (in words)” value in series [4] is given as “lost”.

As usually defined, the Vd is the apparent volume that relates the amount in the body to the concentration in plasma or blood. Read a high Vd as wide distribution into tissue. The term clearance denotes the volume of plasma or blood freed of the substance per unit of time. High values mean efficient removal, low ones inefficient removal. For orientation: IC50 means the concentration that inhibits the measured activity by half. A higher IC50 goes with weaker potency in that assay. The term CLint scaled denotes the capacity of the preparation to metabolise the compound, expressed as a volume cleared per time. A lower CLint scaled goes with slow turnover. Broadly, the Kp is the ratio of the level in a tissue or fluid to that in plasma or blood. As a reminder, the AUC(0-t) is exposure summed from dosing to a finite time, without extrapolation to infinity.
